Experimental data reported in ChEMBL document CHEMBL4680253, “Hybrids of MEK inhibitor and NO donor as multitarget antitumor drugs” (Eur J Med Chem, 2020).
The source made the active and inactive calls. The calls are words filed in the database; no cut-off is given here.

Assays:
[1] = Prodrug release in human HCT-116 cells assessed as increase in intracellular NO level at 100 uM measured after 2 hr by DAF-FM DA reagent based laser confocal scanning microscopy; settings: hct-116, 2 h
[2] = target: T1, Dual specificity mitogen-activated protein kinase kinase; MEK1/2 (Homo sapiens) (UniProt P36507+Q02750); test: Inhibition of MEK in human A549 cells assessed as reduction in ERK phosphorylation by Western blot analysis; assay type: cell-based; settings: TDE = time-dependent effect
T1 sequence (P36507 whole entry, looked up): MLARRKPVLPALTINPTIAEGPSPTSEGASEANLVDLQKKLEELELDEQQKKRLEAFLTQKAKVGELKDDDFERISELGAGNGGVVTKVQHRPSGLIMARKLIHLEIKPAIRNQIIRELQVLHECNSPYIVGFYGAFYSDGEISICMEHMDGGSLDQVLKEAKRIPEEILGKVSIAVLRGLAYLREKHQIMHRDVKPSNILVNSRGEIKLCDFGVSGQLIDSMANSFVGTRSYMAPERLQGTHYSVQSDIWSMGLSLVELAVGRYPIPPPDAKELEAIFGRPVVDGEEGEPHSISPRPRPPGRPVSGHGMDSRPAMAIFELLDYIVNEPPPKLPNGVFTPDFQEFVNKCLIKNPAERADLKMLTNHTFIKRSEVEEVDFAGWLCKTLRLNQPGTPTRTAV
T1 sequence (Q02750 whole entry, looked up): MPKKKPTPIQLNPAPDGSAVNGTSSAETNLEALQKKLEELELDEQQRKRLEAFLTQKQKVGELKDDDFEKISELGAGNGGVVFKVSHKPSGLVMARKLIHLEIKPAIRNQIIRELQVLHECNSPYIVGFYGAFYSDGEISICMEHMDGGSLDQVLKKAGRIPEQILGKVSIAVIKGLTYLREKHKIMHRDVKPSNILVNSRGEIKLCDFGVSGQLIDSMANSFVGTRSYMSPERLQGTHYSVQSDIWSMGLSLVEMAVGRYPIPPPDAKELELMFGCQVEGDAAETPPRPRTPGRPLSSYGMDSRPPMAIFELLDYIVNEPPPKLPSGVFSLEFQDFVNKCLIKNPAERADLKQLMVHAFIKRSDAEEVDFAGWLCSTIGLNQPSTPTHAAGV
Summary of the method: (§1)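 A549 cells in RPMI-1640 with 10% FBS, treated 2 h. Cells lysed in RIPA with protease/phosphatase inhibitors on ice for 20 min. Equal protein run on 4-20% SDS-PAGE and blotted to PVDF. Membranes blocked in 5% milk, then probed overnight at 4 °C with rabbit mAbs to pMEK, MEK, pERK and ERK, followed by HRP secondary. GAPDH used as loading control.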

MDA-MB-231 [3] = test: Induction of apoptosis in human MDA-MB-231 cells assessed as early apoptotic cells at 1 uM incubated for 24 hrs by AnnexinV-FITC and propidium iodide staining based flow cytometry (reference value: 4.4%); assay type: functional
[4] = target: T1, Dual specificity mitogen-activated protein kinase kinase; MEK1/2 (Homo sapiens); test: Inhibition of MEK in human MDA-MB-231 cells assessed as reduction in MEK phosphorylation at 10 uM incubated for 4 hrs by Western blot analysis; assay type: cell-based
Summary of the method: (§2)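 MDA-MB-231 in RPMI-1640 with 10% FBS. Dose series at 1, 3 and 10 µM for 2 h or 24 h; time course at 1 µM or 10 µM over several time points. RIPA lysates with protease/phosphatase inhibitors, equal protein on 4-20% SDS-PAGE, PVDF transfer, 5% milk block. Probed overnight at 4 °C for pMEK, MEK, pERK and ERK, then HRP secondary.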

[5] = target: T1, Dual specificity mitogen-activated protein kinase kinase; MEK1/2 (Homo sapiens); test: Inhibition of MEK in human MDA-MB-231 cells assessed as reduction in ERK phosphorylation at 1 to 10 uM incubated for 24 hrs by Western blot analysis; assay type: cell-based; settings: dose 1-10 µM
Summary of the method: as §2

HL-60 = test: Antiproliferative activity against human HL60 cells harboring NRAS […] mutant assessed as inhibition of cell viability after 96 hrs by Celltiter-Glo assay; assay type: functional, cell-based; settings: HL-60, 96 h
MDA-MB-231 [6] = test: Induction of apoptosis in human MDA-MB-231 cells assessed as necrotic cells at 10 uM incubated for 24 hrs by AnnexinV-FITC and propidium iodide staining based flow cytometry (reference value: 1.084%); assay type: functional
[7] = target: T1, Dual specificity mitogen-activated protein kinase kinase; MEK1/2 (Homo sapiens); test: Inhibition of MEK in human A549 cells assessed as reduction in MEK phosphorylation at 10 uM incubated for 2 hrs by Western blot analysis; assay type: cell-based
Summary of the method: as §1

L02 = test: Cytotoxicity against human HL7702 cells assessed as reduction in cell viability after 96 hrs by Celltiter-Glo assay; assay type: cell-based; settings: L02, 96 h
Summary of the method: (§3)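 Cells kept at 37 °C in humidified 5% CO2 with 10% FBS; Vero in DMEM, HL7702 in RPMI-1640. Compounds added to plated cells and incubated 96 h at 37 °C. Viability read by CellTiter-Glo reagent added directly to the wells. IC50 fitted from the readings.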

Vero = test: Cytotoxicity against African green monkey Vero cells assessed as reduction in cell viability after 96 hrs by Celltiter-Glo assay; assay type: cell-based; settings: Chlorocebus sabaeus
Summary of the method: as §3

[8] = Antiproliferative activity against human A375 cells harboring BRAF V600E mutant assessed as inhibition of cell viability after 96 hrs by Celltiter-Glo assay; assay type: functional, cell-based, A375/R; settings: A-375, 96 h
MDA-MB-231 [9] = test: Induction of apoptosis in human MDA-MB-231 cells assessed as viable cells at 10 uM incubated for 24 hrs by AnnexinV-FITC and propidium iodide staining based flow cytometry (reference value: 90.962%); assay type: functional; settings: read-out: Activity
MDA-MB-231 [10] = test: Induction of apoptosis in human MDA-MB-231 cells assessed as late apoptotic cells at 10 uM incubated for 24 hrs by AnnexinV-FITC and propidium iodide staining based flow cytometry (reference value: 3.54%); assay type: functional
[11] = target: T1, Dual specificity mitogen-activated protein kinase kinase; MEK1/2 (Homo sapiens); test: Inhibition of MEK in human A549 cells assessed as reduction in ERK phosphorylation at 1 uM incubated for 2 hrs by Western blot analysis; assay type: cell-based
Summary of the method: as §1

MDA-MB-231 [12] = test: Antiproliferative activity against human MDA-MB-231 cells harboring KRAS G13D/BRAF G464V mutant assessed as inhibition of cell viability after 96 hrs by Celltiter-Glo assay; assay type: functional, cell-based; settings: MDA-MB-231, 96 h
MDA-MB-231 [13] = test: Induction of apoptosis in human MDA-MB-231 cells assessed as late apoptotic cells at 1 uM incubated for 24 hrs by AnnexinV-FITC and propidium iodide staining based flow cytometry (reference value: 3.54%); assay type: functional
[14] = target: T1, Dual specificity mitogen-activated protein kinase kinase; MEK1/2 (Homo sapiens); test: Inhibition of MEK in human MDA-MB-231 cells assessed as reduction in ERK phosphorylation at 10 uM incubated for 4 hrs by Western blot analysis; assay type: cell-based
Summary of the method: as §2

A549 = test: Antiproliferative activity against human A549 cells harboring KRAS G12S mutant assessed as inhibition of cell viability after 96 hrs by Celltiter-Glo assay; assay type: functional, cell-based; settings: A549, 96 h
[15] = target: T1, Dual specificity mitogen-activated protein kinase kinase; MEK1/2 (Homo sapiens); test: Inhibition of MEK in human MDA-MB-231 cells assessed as reduction in MEK phosphorylation at 1 to 10 uM incubated for 24 hrs by Western blot analysis; assay type: cell-based; settings: dose 1-10 µM
Summary of the method: as §2

[16] = target: T1, Dual specificity mitogen-activated protein kinase kinase; MEK1/2 (Homo sapiens); test: Inhibition of MEK in human MDA-MB-231 cells assessed as reduction in MEK phosphorylation at 10 uM incubated for 2 hrs by Western blot analysis; assay type: cell-based
Summary of the method: as §2

[17] = target: T1, Dual specificity mitogen-activated protein kinase kinase; MEK1/2 (Homo sapiens); test: Inhibition of MEK in human A549 cells assessed as reduction in ERK phosphorylation incubated for 2 hrs by Western blot analysis; assay type: cell-based; settings: dose 1-10 µM
Summary of the method: as §1

[18] = target: T1, Dual specificity mitogen-activated protein kinase kinase; MEK1/2 (Homo sapiens); test: Inhibition of MEK in human MDA-MB-231 cells assessed as reduction in ERK phosphorylation at 10 uM incubated for 2 hrs by Western blot analysis; assay type: cell-based
Summary of the method: as §2

MDA-MB-231 [19] = test: Induction of apoptosis in human MDA-MB-231 cells assessed as necrotic cells at 1 uM incubated for 24 hrs by AnnexinV-FITC and propidium iodide staining based flow cytometry (reference value: 1.084%); assay type: functional
MDA-MB-231 [20] = test: Induction of apoptosis in human MDA-MB-231 cells assessed as viable cells at 1 uM incubated for 24 hrs by AnnexinV-FITC and propidium iodide staining based flow cytometry (reference value: 90.962%); assay type: functional; settings: read-out: Activity
[21] = target: T1, Dual specificity mitogen-activated protein kinase kinase; MEK1/2 (Homo sapiens); test: Inhibition of MEK in human A549 cells assessed as reduction in MEK phosphorylation by Western blot analysis; assay type: cell-based; settings: TDE = time-dependent effect
Summary of the method: as §1

HCT-116 = test: Antiproliferative activity against human HCT116 cells harboring KRAS G13D mutant assessed as inhibition of cell viability after 96 hrs by Celltiter-Glo assay; assay type: functional, cell-based; settings: HCT-116, 96 h
[22] = target: T1, Dual specificity mitogen-activated protein kinase kinase; MEK1/2 (Homo sapiens); test: Inhibition of MEK in human A549 cells assessed as reduction in MEK phosphorylation incubated for 2 hrs by Western blot analysis; assay type: cell-based; settings: dose 1-10 µM
Summary of the method: as §1

MDA-MB-231 [23] = test: Induction of apoptosis in human MDA-MB-231 cells assessed as early apoptotic cells at 10 uM incubated for 24 hrs by AnnexinV-FITC and propidium iodide staining based flow cytometry (reference value: 4.4%); assay type: functional

CNS(=O)(=O)Nc1cccc(Cc2c(C)c3ccc(OCCOc4no[n+]([O-])c4S(=O)(=O)c4ccccc4)cc3oc2=O)c1F
Drug metabolism [1]: Metabolite_Detected
inhibition [2]: Tde
Activity (MDA-MB-231 [3]): 20.2%
inhibition [4]: 100%
inhibition [5]: Active
IC50 (HL-60): 530 nM
Activity (MDA-MB-231 [6]): 14.737%
inhibition [7]: Active
IC50 (L02): 2780 nM
IC50 (Vero): 4340 nM
IC50 [8]: 330 nM
viability at 10 µM (MDA-MB-231 [9]): 57.2%
Activity (MDA-MB-231 [10]): 5.11%
inhibition [11]: Active
IC50 (MDA-MB-231 [12]): 93 nM
Activity (MDA-MB-231 [13]): 8.15%
inhibition [14]: 100%
IC50 (A549): 1100 nM
inhibition [15]: Active
inhibition [16]: Active
inhibition [17]: Dose-dependent effect
inhibition [18]: Active
Activity (MDA-MB-231 [19]): 3.613%
viability at 1 µM (MDA-MB-231 [20]): 68%
inhibition [21]: Tde
IC50 (HCT-116): 670 nM
inhibition [22]: Dose-dependent effect
Activity (MDA-MB-231 [23]): 22.9%
